In ChEMBL document CHEMBL1142136, “Contribution of target gene mutations and efflux to decreased susceptibility of Salmonella enterica serovar typhimurium to fluoroquinolones and other antimicrobials” (2007):
In brackets after ≈: the same amount, converted by molar mass.

Legend:
Assay type in all cases: functional, Salmonella enterica subsp. enterica serovar Typhimurium
[1] = system: Salmonella typhimurium; assay: Antimicrobial activity against Salmonella enterica serovar Typhimurium S21-2 tolC::Kan with GyrA S83F, ParC S80I mutation
Outline: (§1)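 MICs measured by broth microdilution on the Sensititre automated system and interpreted by CLSI broth microdilution standards. Ciprofloxacin was also tested by agar dilution, widening the range to 0.0075–128 μg/ml. Quality control strains were E. coli ATCC 25922 and 35218, E. faecalis ATCC 29212, S. aureus ATCC 29213 and P. aeruginosa ATCC 27853.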

[2] = system: Salmonella typhimurium; assay: Antimicrobial activity against Salmonella enterica serovar Typhimurium CS9 acrAB::Kan with GyrA S83F, D87N, ParC S80I mutation; outline: as §1
[3] = system: Salmonella typhimurium; assay: Antimicrobial activity against Salmonella enterica serovar Typhimurium S21; outline: as §1
[4] = system: Salmonella typhimurium; assay: Antimicrobial activity against Salmonella enterica serovar Typhimurium S21-3 acrAB::Kan with GyrA S83F, ParC S80I mutation; outline: as §1
[5] = system: Salmonella typhimurium; assay: Antimicrobial activity against Salmonella enterica serovar Typhimurium S21-1 GyrA S83F mutant; outline: as §1
[6] = system: Salmonella typhimurium; assay: Antimicrobial activity against Salmonella enterica serovar Typhimurium CHS38 acrAB::Kan with GyrA D87G mutation; outline: as §1
[7] = system: Salmonella typhimurium; assay: Antimicrobial activity against Salmonella enterica serovar Typhimurium S21-2 acrAB::Kan with GyrA S83F, ParC S80I mutation; outline: as §1
[8] = system: Salmonella typhimurium; assay: Antimicrobial activity against Salmonella enterica serovar Typhimurium CS1 with GyrA S83F, D87N, ParC S80I mutation; outline: as §1
[9] = system: Salmonella typhimurium; assay: Antimicrobial activity against Salmonella enterica serovar Typhimurium S21-2 with GyrA S83F, ParC S80I mutation; outline: as §1
[10] = system: Salmonella typhimurium; assay: Antimicrobial activity against Salmonella enterica serovar Typhimurium S21 gyrA+; outline: as §1
[11] = system: Salmonella typhimurium; assay: Antimicrobial activity against Salmonella enterica serovar Typhimurium S21-1 tolC::Kan with GyrA S83F mutation; outline: as §1
[12] = system: Salmonella typhimurium; assay: Antimicrobial activity against Salmonella enterica serovar Typhimurium S21-3 tolC::Kan with GyrA S83F, ParC S80I mutation; outline: as §1
[13] = system: Salmonella typhimurium; assay: Antimicrobial activity against Salmonella enterica serovar Typhimurium CHS18 with GyrA S38F mutation; outline: as §1
[14] = system: Salmonella typhimurium; assay: Antimicrobial activity against Salmonella enterica serovar Typhimurium CS3 gyrA+ with GyrA S83F, D87N, ParC S80I mutation; outline: as §1
[15] = system: Salmonella typhimurium; assay: Antimicrobial activity against Salmonella enterica serovar Typhimurium CS3 tolC::Kan with GyrA S83F, D87N, parC S80I mutation; outline: as §1
[16] = system: Salmonella typhimurium; assay: Antimicrobial activity against Salmonella enterica serovar Typhimurium CS3 acrAB::Kan with GyrA S83F, D87N, ParC S80I mutation; outline: as §1
[17] = system: Salmonella typhimurium; assay: Antimicrobial activity against Salmonella enterica serovar Typhimurium CHS14 gyrA+ with GyrA D87G mutation; outline: as §1
[18] = system: Salmonella typhimurium; assay: Antimicrobial activity against Salmonella enterica serovar Typhimurium CS1 tolC::Kan with GyrA S83F, D87N, ParC S80I mutation; outline: as §1
[19] = system: Salmonella typhimurium; assay: Antimicrobial activity against Salmonella enterica serovar Typhimurium CS3 with GyrA S83F, D87N, ParC S80I mutation; outline: as §1
[20] = system: Salmonella typhimurium; assay: Antimicrobial activity against Salmonella enterica serovar Typhimurium S21-3 gyrA+ with ParC S80I mutation; outline: as §1
[21] = system: Salmonella typhimurium; assay: Antimicrobial activity against Salmonella enterica serovar Typhimurium CHS38 tolC::Kan with GyrA D87G mutation; outline: as §1
[22] = system: Salmonella typhimurium; assay: Antimicrobial activity against Salmonella enterica serovar Typhimurium CS9 tolC::Kan with GyrA S83F, D87N, ParC S80I mutation; outline: as §1
[23] = system: Salmonella typhimurium; assay: Antimicrobial activity against Salmonella enterica serovar Typhimurium CHS18 acrAB::Kan with GyrA S38F mutation; outline: as §1
[24] = system: Salmonella typhimurium; assay: Antimicrobial activity against Salmonella enterica serovar Typhimurium S21-4 tolC::Kan with GyrA S83F, ParC S80I mutation; outline: as §1
[25] = system: Salmonella typhimurium; assay: Antimicrobial activity against Salmonella enterica serovar Typhimurium S21 acrAB::Kan
Outline: (§2)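 MICs by automated broth microdilution panels, interpreted to CLSI broth microdilution standards. Ciprofloxacin additionally tested by agar dilution across 0.0075 to 128 μg/ml. Quality control strains: E. coli ATCC 25922 and 35218, Enterococcus faecalis ATCC 29212, S. aureus ATCC 29213, P. aeruginosa ATCC 27853. Test strains are kanamycin-marked deletion mutants of ground-beef isolate S21.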

[26] = system: Salmonella typhimurium; assay: Antimicrobial activity against Salmonella enterica serovar Typhimurium CHS14 tolC::Kan with GyrA D87G mutant; outline: as §1
[27] = system: Salmonella typhimurium; assay: Antimicrobial activity against Salmonella enterica serovar Typhimurium CHS38 with GyrA D87G mutation; outline: as §1
[28] = system: Salmonella typhimurium; assay: Antimicrobial activity against Salmonella enterica serovar Typhimurium CHS14 with GyrA D87G mutation; outline: as §1
[29] = system: Salmonella typhimurium; assay: Antimicrobial activity against Salmonella enterica serovar Typhimurium CHS18 gyrA+ with GyrA S38F mutation; outline: as §1
[30] = system: Salmonella typhimurium; assay: Antimicrobial activity against Salmonella enterica serovar Typhimurium CHS18 tolC::Kan with GyrA S38F mutation; outline: as §1
[31] = system: Salmonella typhimurium; assay: Antimicrobial activity against Salmonella enterica serovar Typhimurium S21-2 gyrA+ with ParC S80I mutation; outline: as §1
[32] = system: Salmonella typhimurium; assay: Antimicrobial activity against Salmonella enterica serovar Typhimurium S21-4 with GyrA S83F, ParC S80I mutation; outline: as §1
[33] = system: Salmonella typhimurium; assay: Antimicrobial activity against Salmonella enterica serovar Typhimurium CHS14 acrAB::Kan with GyrA D87G mutation; outline: as §1
[34] = system: Salmonella typhimurium; assay: Antimicrobial activity against Salmonella enterica serovar Typhimurium CS1 gyrA+ with GyrA S83F, D87N, ParC S80I mutation; outline: as §1
[35] = system: Salmonella typhimurium; assay: Antimicrobial activity against Salmonella enterica serovar Typhimurium S21-1 gyrA+; outline: as §1
[36] = system: Salmonella typhimurium; assay: Antimicrobial activity against Salmonella enterica serovar Typhimurium CS9 with GyrA S83F, D87N, ParC S80I mutation; outline: as §1
[37] = system: Salmonella typhimurium; assay: Antimicrobial activity against Salmonella enterica serovar Typhimurium S21-4 gyrA+ with ParC S80I mutation; outline: as §1
[38] = system: Salmonella typhimurium; assay: Antimicrobial activity against Salmonella enterica serovar Typhimurium CS9 gyrA+ with GyrA S83F, D87N, ParC S80I mutation; outline: as §1
[39] = system: Salmonella typhimurium; assay: Antimicrobial activity against Salmonella enterica serovar Typhimurium S21-3 with GyrA S83F, ParC S80I mutation; outline: as §1
[40] = system: Salmonella typhimurium; assay: Antimicrobial activity against Salmonella enterica serovar Typhimurium CS1 acrAB::Kan with GyrA S83F, D87N, ParC S80I mutation; outline: as §1
[41] = system: Salmonella typhimurium; assay: Antimicrobial activity against Salmonella enterica serovar Typhimurium S21 tolC::Kan; outline: as §2
[42] = system: Salmonella typhimurium; assay: Antimicrobial activity against Salmonella enterica serovar Typhimurium S21-4 acrAB::Kan with GyrA S83F, ParC S80I mutation; outline: as §1
[43] = system: Salmonella typhimurium; assay: Antimicrobial activity against Salmonella enterica serovar Typhimurium CHS38 gyrA+ with GyrA D87G mutation; outline: as §1
[44] = system: Salmonella typhimurium; assay: Antimicrobial activity against Salmonella enterica serovar Typhimurium GyrA S21-1 acrAB::Kan with GyrA S83F mutation; outline: as §1

CCn1cc(C(=O)O)c(=O)c2ccc(C)nc21 [NALIDIXIC ACID]
MIC [1]: 64 µg/mL (≈ 276 µM)
MIC [2]: > 256 µg/mL
MIC [3]: 4 µg/mL (≈ 17.2 µM)
MIC [4]: 64 µg/mL (≈ 276 µM)
MIC [5]: 256 µg/mL (≈ 1100 µM)
MIC [6]: 1 µg/mL (≈ 4.31 µM)
MIC [7]: 64 µg/mL (≈ 276 µM)
MIC [8]: > 256 µg/mL
MIC [9]: > 256 µg/mL
MIC [10]: 4 µg/mL (≈ 17.2 µM)
MIC [11]: 32 µg/mL (≈ 138 µM)
MIC [12]: 32 µg/mL (≈ 138 µM)
MIC [13]: 256 µg/mL (≈ 1100 µM)
MIC [14]: 4 µg/mL (≈ 17.2 µM)
MIC [15]: 256 µg/mL (≈ 1100 µM)
MIC [16]: > 256 µg/mL
MIC [17]: 4 µg/mL (≈ 17.2 µM)
MIC [18]: 256 µg/mL (≈ 1100 µM)
MIC [19]: > 256 µg/mL
MIC [20]: > 256 µg/mL
MIC [21]: 0.5 µg/mL (≈ 2.15 µM)
MIC [22]: 256 µg/mL (≈ 1100 µM)
MIC [23]: 16 µg/mL (≈ 68.9 µM)
MIC [24]: > 256 µg/mL
MIC [25]: 1 µg/mL (≈ 4.31 µM)
MIC [26]: 16 µg/mL (≈ 68.9 µM)
MIC [27]: 32 µg/mL (≈ 138 µM)
MIC [28]: 128 µg/mL (≈ 551 µM)
MIC [29]: 32 µg/mL (≈ 138 µM)
MIC [30]: 32 µg/mL (≈ 138 µM)
MIC [31]: 64 µg/mL (≈ 276 µM)
MIC [32]: > 256 µg/mL
MIC [33]: 8 µg/mL (≈ 34.4 µM)
MIC [34]: 4 µg/mL (≈ 17.2 µM)
MIC [35]: 4 µg/mL (≈ 17.2 µM)
MIC [36]: > 256 µg/mL
MIC [37]: > 256 µg/mL
MIC [38]: 4 µg/mL (≈ 17.2 µM)
MIC [39]: > 256 µg/mL
MIC [40]: > 256 µg/mL
MIC [41]: 1 µg/mL (≈ 4.31 µM)
MIC [42]: > 256 µg/mL
MIC [43]: 8 µg/mL (≈ 34.4 µM)
MIC [44]: 32 µg/mL (≈ 138 µM)
